Source: PMC9305876 (International Journal of Cosmetic Science, 2022)

Key:
[1] = molecular target: T1, recombinant human tyrosinase (Homo sapiens, UniProt P14679); test: biochemical
T1 sequence (P14679 19-476 limits assumed): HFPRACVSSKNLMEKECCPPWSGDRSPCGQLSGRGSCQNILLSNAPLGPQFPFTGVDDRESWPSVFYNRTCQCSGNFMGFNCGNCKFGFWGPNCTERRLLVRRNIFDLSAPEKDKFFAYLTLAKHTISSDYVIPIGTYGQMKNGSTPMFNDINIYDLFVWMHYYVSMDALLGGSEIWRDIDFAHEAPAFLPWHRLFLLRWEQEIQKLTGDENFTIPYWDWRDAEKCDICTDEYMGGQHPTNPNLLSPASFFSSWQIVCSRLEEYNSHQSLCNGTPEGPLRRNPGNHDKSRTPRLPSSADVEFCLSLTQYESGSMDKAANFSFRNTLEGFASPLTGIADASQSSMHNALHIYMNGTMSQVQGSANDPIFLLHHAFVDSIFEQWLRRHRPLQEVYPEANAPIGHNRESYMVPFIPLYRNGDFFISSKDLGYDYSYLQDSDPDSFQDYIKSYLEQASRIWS

[2] = system: primary human epidermal melanocytes; test: Melanin content assay in melanocyte cultures; format: cell-based; details: for reduction in melanin synthesis: 72 h; for inhibition of melanin production in melanocytes: 72 h of treatment, at similar doses, mean ± SD
primary melanocytes = test: Cell viability; format: cell-based, human
Summary of the method: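 Neonatal foreskin primary human epidermal melanocytes at passages 4–6 were grown in Medium 254‑CF with melanocyte growth supplement at 37°C and 5% CO2. They were exposed to test compound for 72 h, starting 24 h after plating, alongside 0.1% (v/v) DMSO or medium vehicle controls. Cells were washed in Ca/Mg‑free PBS and loaded with 1 µM Calcein‑AM for 30 min at 37°C, protected from light. Fluorescence was read at ex 490/em 520 nm, with cell‑free blank wells.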

Structure (SMILES)	IC50 [1] [µM]	reduction in melanin synthesis ([2]; niacinamide alone (comparator to 10 mM in combination)) [%]	maximum non‐cytotoxic dose for primary melanocytes (primary melanocytes) [mM]	inhibition of melanin production in melanocytes [2] [%]	reduction in melanin synthesis ([2]; 4‐HR alone (comparator to 1 µM in combination)) [%]
Oc1ccc(O)cc1 [Hydroquinone, hydroquinone]	> 1000	–	–	–	–
NC(=O)c1cccnc1 [niacinamide]	–	7.2 ± 4.3	10	–	–
CCCCc1ccc(O)cc1O [4‐BR, 4‐butylresorcinol]	13	–	–	28.6 ± 3	–
CCCCCCc1ccc(O)cc1O [4‐HR, 4‐hexylresorcinol]	16	–	0.01	35 ± 1.9	7.3 ± 3
